From paper PMC8373685 (European journal of medicinal chemistry, 2021) come the findings set out here.

As usually defined, the IC50 is the concentration at which inhibition is half-maximal.

Data set [1] has as its system TNFα-induced IKKβ-mediated NFκB activity. In words: κB luciferase reporter assay. In kind it is cell-based. The conditions noted are these: for inhibition of TNFα-induced NFκB activity (SAR, in words): A549 luciferase reporter.
Data set [2] relates to MiaPaCa2 cells. The data set is described as follows: Cell scratch. In kind it is cell-based. The conditions noted are these: 5 μM at 24 and 48h; compared to DMSO.
Data set [3] concerns MiaPaCa2 cells subcutaneously implanted. In words: Pancreatic tumor xenograft model. In kind it is in vivo, athymic nude mice. The conditions noted are these: treated versus vehicle, n = 5. In short, it runs like this:
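MiaPaCa2 cells (2.5×10⁶, Matrigel 2:1) were implanted s.c. in the flank of athymic nude mice and randomized at day 20 (n=6/group). Arms: vehicle, test compound 40 mg/kg orally daily, gemcitabine 15 mg/kg i.p. every 72 h, or combination. Mice were sacrificed after day 27. On FFPE tumors, Ki-67 was scored as % positive cells over 4 fields, and p-IKKβ by IHC histoscore (proportion 1–5 × intensity 0–3); n=5, unpaired t-test.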

Data set [4] has as its system MiaPaCa2 cells. In words: Live/dead cell assay. In kind it is cell-based. The note with it: 5 and 10 μM for 24h.
The test system of the next data set is T3M4. In words: Growth inhibition assay. In kind it is cell-based. The conditions noted are these: 3-day cell growth assay. The essentials:
(§1)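 Cell viability was read with PrestoBlue after 72 h incubation with test compound, n=3. Data are average ± SEM.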

Another data set relates to MiaPaCa2. In words: Growth inhibition assay. In kind it is cell-based. In short, it runs like this:
as §1

Data set [5] deals with caspase 3/7 activity in MiaPaCa2 cells. In words: Caspase 3/7 assay. In kind it is cell-based. The note with it: 10 μM, 24h. In short, it runs like this:
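MiaPaCa2 cells were exposed to test compound for 24 h at 0.1% final DMSO, n=3. At 21 h, alamarBlue (1/10 well volume) was added for 3 h and fluorescence read at 560ex/590em. Plates equilibrated 15 min at room temperature, then Caspase-Glo reagent was added and luminescence read 2 h later. Value = (luminescence×100/fluorescence)/DMSO average.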

Data set [6] in a line: Pharmacokinetic studies in mice. In kind it is in vivo, CD1 mice. In short, it runs like this: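 CD1 mice received test compound orally at 20 mg/kg in DMSO:PEG400:H₂O 1:4:5, or intravenously at 10 mg/kg in DMSO:PEG400:H₂O 1:5:4. Mice were sacrificed at 0.083–24 h (8 time points) and plasma analysed by LC/MS/MS with carbamazepine as internal standard. PK parameters came from non-compartmental analysis; oral bioavailability was derived from oral versus intravenous AUC.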

For data set [7], the system named is MiaPaCa2 cells. The data set is described as follows: Colony formation assay. In kind it is cell-based. The note with it: 5 μM; compared to DMSO treated cells. In short, it runs like this:
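MiaPaCa2 cells (1.0×10³) were seeded in 6-well plates and treated 24 h. They were then washed and grown 8–10 days, with medium changed every 3 days. Cells were fixed in 4% paraformaldehyde 15 min and stained with 0.5% crystal violet 2 h at room temperature. Colonies were counted in triplicate from 10x bright-field images against vehicle (DMSO); unpaired t-test.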

For the compound `Cn1cc(-c2cnc3ccc(NC(=O)Nc4ccc(F)c(Br)c4)cc3c2)cn1` [compound 85, 1-(3-bromo-4-fluorophenyl)-3-(3-(1-methyl-1H-pyrazol-4-yl)quinolin-6-yl)urea], the “inhibition of TNFα-induced NFκB activity (SAR, in words)” value (“inhibition … (SAR, in words)” for short) in [1] (screened at 10μM) was “loss of activity”.
Consider “1-(3-chloro-4-fluorophenyl)-3-(3-(1-methyl-1H-pyrazol-4-yl)quinoxalin-6-yl)urea [compound 80]”, for which the “potency in NFκB screen relative to 13–197” value in data set [1] (screened at 10μM) is ~ 3 fold.
As for “1-(4-fluoro-3-methylphenyl)-3-(3-(1-methyl-1H-pyrazol-4-yl)quinoxalin-6-yl)urea [compound 81]”, in data set [1] (screened at 10μM), the “inhibition … (SAR, in words)” value is “dramatically reduced the activity”.
The same measure, in the same setting: with `Cn1ccc(-c2cnc3ccc(NC(=O)Nc4ccc(F)c(Br)c4)cc3n2)c1` [compound 86, 1-(3-bromo-4-fluorophenyl)-3-(3-(1-methyl-1H-pyrrol-3-yl)quinoxalin-6-yl)urea] the entry was “loss of activity”.
On the same count and under the same terms, with “1-(4-fluoro-3-(trifluoromethoxy)phenyl)-3-(3-(1-methyl-1H-pyrazol-4-yl)quinoxalin-6-yl)urea [compound 83]” the entry was “further improved”; with “1-(3-(1-methyl-1H-pyrazol-4-yl)quinoxalin-6-yl)-3-(3-(trifluoromethyl)phenyl)urea [compound 79]”, “further improvement of activity”; with “1-(4-fluoro-3-methoxyphenyl)-3-(3-(1-methyl-1H-pyrazol-4-yl)quinoxalin-6-yl)urea [compound 82]”, “activity was restored”.
Consider “1-(4-fluoro-3-(trifluoromethyl)phenyl)-3-(3-(1-methyl-1H-pyrazol-4-yl)quinoxalin-6-yl)urea [compound 84]”, for which the “inhibition of cell migration” value in the data set on MiaPaCa2 cells [2] is recorded as “more effective inhibiting the migration of PDAC cells”. Moreover, the “p-IKKβ levels in tumor tissue” value in data set [3] (immunohistochemistry) is reported as “reduction in p-IKKβ levels”. Further, the “Ki67 staining (proliferation index) in tumor tissue” value in data set [3] was “reduction in Ki67 staining”. The “cell death in live/dead assay” value with MiaPaCa2 cells [4] is “induced MiaPaCa2 cell death in a dose-dependent manner”. Besides, in the data set on T3M4, the growth inhibition result is recorded as “low-μM potency”. In the data set on MiaPaCa2 (3-day cell growth assay, MiaPaCa2), the growth inhibition entry is “low-μM potency”. In addition, in the data set with MiaPaCa2 (cell line not specified at place), the “potency in inhibiting pancreatic cancer cell growth relative to 13–197” value is recorded as ~ 4 fold. In [5], the “caspase 3/7 activation” value is reported as “most potently induced caspase activation” and the “caspase 3/7 induction relative to 13–197” value is given as ~ 4 fold. Besides, the “increase in oral bioavailability (%F) relative to 13–197” value in data set [6] is given as ~ 5.7 fold. For the same compound, in data set [6] (10 mg/kg intravenous versus 20 mg/kg oral), the “intravenous exposure (AUC0−∞) relative to oral exposure” value is ~ 2.8 fold. Besides, in data set [6] (20 mg/kg oral), the “Tmax and Cmax relative to 13–197” value was ~ 2.5 times; the “exposure (AUC0−∞) relative to 13–197” value is recorded as ~ 4.3 fold. In addition, the “inhibition of colony forming ability” value with MiaPaCa2 cells [7] is greater than 50%. Moreover, the “IC50 ratio versus 13–197, TNFα-induced NFκB inhibition” value in data set [1] (84 versus reported value for 13–197) is ~ 2.5 fold. Besides, the IC50 in data set [1] (read-out: IC50, TNFα-induced IKKβ-mediated NFκB activity, dose-response, dual luciferase reporter assay, n = 3) came out at 3.3 ± 0.5 µM. In data set [1] (screened at 10μM), the “inhibition … (SAR, in words)” value is “most potent inhibitor”.
